Reference: the EternaBench riboswitch data

System: MS2 coat protein
Experiment: apparent Kd, MS2 coat protein; higher = weaker binding; RNA-MaP array
Outline: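 Incubations were done at room temperature with fluorescently labeled MS2 coat protein at 1.5 nM to 3 μM and designed RNAs transcribed on an Illumina sequencing chip from sequenced DNA templates, with or without input ligand. Apparent Kd is the median of binding curves fitted for each cluster. Designs with fewer than 10 measured clusters were excluded.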

[1] = designed as: OFF switch for flavin mononucleotide, no ligand
[2] = ligand present: flavin mononucleotide, designed as: OFF switch for flavin mononucleotide
[3] = designed as: ON switch for flavin mononucleotide, no ligand
[4] = ligand present: flavin mononucleotide, designed as: ON switch for flavin mononucleotide
[5] = designed as: OFF switch for theophylline, no ligand
[6] = ligand present: theophylline, designed as: OFF switch for theophylline

Sequence	apparent Kd [1]	apparent Kd [2]	further results
UAGAAACUCGUAAGGAUAUCCGAAGAGAAAAUGAGGGAGAAGGUACAUGAGGAUCACCCAUGUAUGAAAUGGAC	7.64 nM	7.98 nM	–
UAGAAAUCCUUGCAGGAUAUGUUGGAGUCUACAUGAGGAUCACCCAUGUUUAGUAGCAGGCGACGACAGAAGGGCAAUCUCAUGAU	–	–	apparent Kd [3]: 23.6 nM; apparent Kd [4]: 9.18 nM
UAGAUCCCAGUCAGGAUAUCCAGGGAGAAUAGGAGGGAGAAGGGACAUGAGGAUCACCCAUGUAUGCGACUACC	7.91 nM	8.92 nM	–
UAGGUUAGGUAGAAGGGCAAGUAAUUCCACAUGAGGAUCACCCAUGUUCCUGUUUGGGAGGCUGUGCAGGAUAUACGAAAAUAA	117 nM	153 nM	–
UAGUAAACCGCAGGAUAUCCAACUUGGGCACCAGGAGAAGGGCGAUUAACAUGAGGAUCACCCAUGUAUUCGGAGAGCUUACCU	–	–	apparent Kd [3]: 10.4 nM; apparent Kd [4]: 9.18 nM
UAGUAACAUGAGGAUCACCCAUGUCCGGAUACCAGACAUAUACCAGUCCCUUGGCAGCCGCCAGUUAAAAUCUAACACAAAAGUU	–	–	apparent Kd (designed as: ON switch for theophylline, no ligand): 46.2 nM; apparent Kd (ligand present: theophylline, designed as: ON switch for theophylline): 21.5 nM
UAUGUAUAGAAGGAUAUCUAAUUACGCCCGAUAAGAGAAGGUCUGACAUGAGGAUCACCCAUGUUAUGGGAGGC	18.1 nM	23.3 nM	–
UAUUGGAUAGGAUAUACAUGAGGAUCACCCAUGUUUUCAUUGGACGAGGACGCUCUUCGUAGAAGGAUCGGCUA	10.8 nM	10.2 nM	–
UCAACAUGAGGAUCACCCAUGUCAUCGGCGUUCUCAGACACUAGAAGGAACAGGCGUAUCUGCGGUUAGGAUAUAGACACACAU	31.3 nM	31 nM	–
UCAAGGUCAGGAUAUUUAUACAGUCGAUUACGAGGAUGUCGAAAGAAGGGACAUGAGGAUCACCCAUGUGGUAC	43 nM	57.7 nM	–
UCCACGGACCAAGGAUAUCCACAGUGAACCAGAGGAGAAGGUGGGAAUUACAUGAGGAUCACCCAUGUACGGGAUCUCCUGUAU	–	–	apparent Kd [3]: 47.5 nM; apparent Kd [4]: 41.7 nM
UCCCAGCAAGGAUAUACAUGAAAAGGUAAAGAAGAAAAGAAACAUGAGGAUCACCCAUGUAGAAGGUGCAAGAG	15.5 nM	18.4 nM	–
UCUCAUCAGUAGAAGGGCAGACCCUAACAAGGUGCAGGAUAUACUCUAAGUCCUACAUGAGGAUCACCCAUGUCAUAUAUCGGG	323 nM	196 nM	–
UCUGGUUGAGGAUAUACAUGAGGAUCACCCAUGUCACCUAGCAAAGUAGAGAGUAAGUGUAGAAGGCAACCUUU	15.6 nM	18.9 nM	–
UCUGUGAUUCAAGGAUAUAAGUCGAGUGCUUGCUUAGAAGGUGACGAACAUGAGGAUCACCCAUGUGCUUUAUUCUUAUGCAUC	29.2 nM	25.6 nM	–
UGACACAUGAGGAUCACCCAUGUUGGGUAAUGUUAACGUACAAGAAGGGCAGCCGGCCGGACGUUGCAGGAUAUUGUAGCGCGA	41.7 nM	31.1 nM	–
UGCCUAUACCAGAAGGGCGUACGGGAAAACAUGAGGAUCACCCAUGUGAGAUCAUCAUCGCUAGCGCAGGAUAUGGAAGUUCGG	25 nM	29.4 nM	–
UGCGGCGAAGGAUAUUGACCAAAACACAUGAGGAUCACCCAUGUACUCAUAACAUGCUAACAAGAAGGUCGCGUAA	15.9 nM	13.8 nM	–
UUACAACAUGAGGAUCACCCAUGUUAGGAUAUACGAGGGACAGCGCGGUUAUAUCCCUGUAGAAGGAACACGGG	39.6 nM	47.6 nM	–
UUAUAUUCUCAAUCGCCAUGUGCUUUAGAUACCAGUCUGAUAAAUGACCCUUGGCAGCUAGAGACAUGAGGAUCACCCAUGUCUU	–	–	apparent Kd [5]: 10.6 nM; apparent Kd [6]: 29.8 nM
UUCCUGAAAGGAUAUACCUGGCCCGUGAACUGGAUAAAAGCACAUGAGGAUCACCCAUGUAGAAGGUUCGAUUA	7.14 nM	7.02 nM	–
UUCUCAUCGUACAUGAGGAUCACCCAUGUCUCCCAUUUACCCUAGGAUAUGAAAGACCUUUACUCUCAGAAGGAGGAUGAUGCA	–	–	apparent Kd [3]: 63.2 nM; apparent Kd [4]: 51.9 nM
UUGGCACGGACGGCCGCCACUCUUUCACAUGAGGAUCACCCAUGUUAUCUAGUCCUCAGCAGAAAGAGGACCGGGUCGGAGUUGG	–	–	apparent Kd (designed as: OFF switch for tryptophan, no ligand): 126 nM; apparent Kd (ligand present: tryptophan, designed as: OFF switch for tryptophan): 122 nM
UUGUACGAAACUGAUACCAGCCAGCAAUGCCACCAAGAGCACAUGAGGAUCACCCAUGUUGGCCCUUGGCAGCAGGACAAUAAGC	–	–	apparent Kd [5]: 8.63 nM; apparent Kd [6]: 9.47 nM
UUUACGAACGUGGAAAUACAUGAGGAUCACCCAUGUCAAUUGUAGGAUAUCCGGCUCAAAGAAAUGGAGAAGGACAACGACUCC	–	–	apparent Kd [3]: 13.4 nM; apparent Kd [4]: 12.7 nM
UUUGUAUAGCAGAAGGCGUUAUUAGGAUGGCUACGAGGAUAUGCGGUACUCUAUUAGUACAUGAGGAUCACCCAUGUGUGGGCC	–	–	apparent Kd [3]: 214 nM; apparent Kd [4]: 145 nM
